RAD52 anneal inh – inhibitors of human RAD52 DNA annealing. 360,000 tested, 0.46% active. recombinant RAD52 DNA annealing, FRET fluorescence. P43351. inhibition, % at 18.7 µM;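 active means every replicate showing at least 50% inhibition; inconclusive means mean inhibition at least 50% but not in every replicate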
Target sequence (P43351 whole entry, looked up): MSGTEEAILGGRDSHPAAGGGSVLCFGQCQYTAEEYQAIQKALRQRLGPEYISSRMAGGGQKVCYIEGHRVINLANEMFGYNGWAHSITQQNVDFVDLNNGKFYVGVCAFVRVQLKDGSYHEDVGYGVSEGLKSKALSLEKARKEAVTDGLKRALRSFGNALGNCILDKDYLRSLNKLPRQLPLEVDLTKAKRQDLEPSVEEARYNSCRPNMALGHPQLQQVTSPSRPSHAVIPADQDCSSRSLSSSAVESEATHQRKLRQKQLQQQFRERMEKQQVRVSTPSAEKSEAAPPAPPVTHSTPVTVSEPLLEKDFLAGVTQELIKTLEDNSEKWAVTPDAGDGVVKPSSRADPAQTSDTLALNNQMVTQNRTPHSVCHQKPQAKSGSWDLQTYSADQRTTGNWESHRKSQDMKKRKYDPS
PDI turbidity – blocks human protein disulfide isomerase activity. PDI insulin aggregation turbidity, A650, 90 min. inhibition, % at 10 µM. 350,000 tested, 0.052% active. AID 588391;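 active means mean inhibition across replicates of 30% or more, whatever share of single replicates reach that level; inconclusive means mean inhibition below 30% while every single replicate reaches 30%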
ERp5 block – inhibitors of human ERp5; inhibition, % at 9.99 µM; Q15084; 350,000 tested, 0.05% active; ERp5 insulin aggregation, absorbance 650 nm, 90 min;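 active means mean replicate inhibition above about 25%, with every replicate also reaching it, limit read from the data, passing the limit was not always enough; inconclusive means only one of those two criteria met; inactive means neither criterion met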
CAL PDZ FP-1 – human CAL PDZ-peptide interaction inhibition; Q9HD26; purified CAL PDZ, TMR-peptide fluorescence polarization, 1 h; inhibition, % at 20 µM; 330,000 tested, 0.02% active; AID 504414;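 active means highest replicate inhibition of at least 40%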;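 further: plate controls were DMSO neutral control wells for no effect and unlabeled competitor peptide control wells for full effect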
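System: tagged CAL PDZ domain. Schedule: 1 h room-temperature incubation prior to read. Signal: fluorescence polarization (mP). Measure: percent inhibition from loss of millipolarization.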
RAD54 branch – inhibitors of human RAD54 branch migration; RAD54 Holliday junction branch migration, FAM/BHQ fluorescence; AID 602329; 360,000 tested, 0.14% active; Q92698; inhibition, % at 10.4 µM;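 active means mean normalized replicate activity at least 40 and at least half of replicates scoring 40 or more; inconclusive means only one of the two criteria met; inactive means mean below 40 and under half of replicates reaching 40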;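 further: 0% = median of neutral control wells and 100% = median of positive control wells; inhibitors cause a drop in the FAM fluorescence signal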
CAL PDZ FP-2 – blocks peptide binding to the human CAL PDZ domain; Q9HD26; purified CAL PDZ, TMR-peptide fluorescence polarization, 1 h; 300,000 tested, 0.92% active; AID 602252; inhibition, % at 24.9 µM;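 active means mean inhibition of at least 30% with at least half of replicates also reaching 30%; inconclusive means no clear call, values can overlap the other calls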;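 further: 0% = DMSO neutral control and 100% = excess unlabeled competitor peptide PRC23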
DNA binding – counter-screen for Rad54 inhibitors: DNA binding compounds | shares compounds with RAD54 branch | Acridine orange-DNA displacement, fluorescence polarization, 20 min | AC50, µM (titrated, usually from 35 µM), without a hit: at the top dose activity change, negative = DNA binding | 460 tested, 8% active;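 active means signal drop giving an AC50 within twice the top valid tested concentration of each sample, actives reach about 35 µM in these data; inactive means activity opposite to expected, plus the rest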;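 further: polarization loss reports compound binding to salmon sperm DNA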
RAD52 DNA ctr – binds DNA, flagging false RAD52 inhibitor hits; shares compounds with RAD52 anneal inh; Salmon sperm DNA/acridine orange FP displacement, DNA binding; AID 652128; AC50, µM; 1,000 tested, 8% active;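 active means fitted half-maximal concentration for signal loss at or below twice the highest dose tested, in every separate run, actives reach about 64 µM in these data; inconclusive means runs disagree, or flat partial signal loss, or poor fit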
An asterisk follows results filed as active; i = inactive; ? = inconclusive; · = not tested or not shown; ! = repeats disagree. A selection: hits, their analogues and other compounds. The true share with any hit is near 1%.

SMILES	RAD52 anneal inh	PDI turbidity	ERp5 block	CAL PDZ FP-1	RAD54 branch	CAL PDZ FP-2	DNA binding	RAD52 DNA ctr
CCOc1cc2[nH]c(=S)n(Cc3ccc(C(=O)NCCCN(CC)CC)cc3)c(=O)c2cc1OCC	67*	-10	3	-5	51*	-9	-13%	i
COc1ccc2nc(NC3=NC(c4ccccc4)CC(=O)N3)nc(C)c2c1 (centres undefined)	72*	0	1	-5	·	-2	·	i
COc1ccc(-c2nn(C)c3sc(C(=O)NCCN(C)C)cc23)cc1OC	101*	10	-4	-2	97*	-3	-15%	i
CCN(CC)CCn1c2ccc(F)cc2c2nc(C)sc21	·	1	·	-1	?	-4	-5%	·
O=C(Nc1ccccc1NC(=O)c1ccc(F)cc1)c1ccc(F)cc1	-4	-13	3	0	2	1	·	·
Cc1nnc2c(N3CCN(CCO)CC3)nc3ccccc3n12	5	-6	0	0	?	0	-18%	·
C[C@@H]1CN([C@@H](C)CO)C(=O)c2c(c3ccccc3n2C)-c2ccccc2CO[C@@H]1CN(C)C(=O)Nc1cccc(F)c1	18	·	-1	·	1	·	·	·
Cc1cc(N/N=C/c2ccc(O)cc2)c2cccc(C)c2n1	77*	-6	2	6	118*	-4	·	52µM*
C[C@H](CO)N1C[C@H](C)[C@H](CN(C)C)Oc2cc(C#CC3(O)CCCC3)ccc2S1(=O)=O	10	·	2	·	9	·	·	·
C[C@@H]1CN([C@@H](C)CO)C(=O)Cc2cc(NC(=O)C3CC3)ccc2O[C@H]1CN(C)Cc1ccc(Cl)c(Cl)c1	-24	·	0	·	-2	·	·	·
C/C(Cc1ccccc1)=N\NC(=O)CNC(=O)c1ccc(Cl)cc1	-17	-6	-5	0	-11	·	·	·
Cc1nn(-c2ccccc2)c(C)c1NC(=O)COC(=O)c1ccc(NC(=O)CC#N)cc1	-29	9	1	-2	-11	-2	·	·
O=C(CN1CCOCC1)NCC[C@H]1CC[C@@H](NS(=O)(=O)c2ccc(Cl)cc2)[C@@H](CO)O1	0	·	-2	·	5	·	·	·
Cc1cc(N2CCN(C)CC2)nc2ccc(NC(=S)NCCCN3CCc4ccccc4C3)cc12	100*	-1	0	2	80*	5	-19%	i
CC(C)[C@H](N)c1cn([C@@H](CO)C(=O)N2CCNCC2)nn1	-16	0	1	1	0	-6	·	·
CCN1CCN(c2ccc(NC(=O)c3cc4ccccc4cc3OC)cc2C)CC1	83*	-9	-2	0	54*	·	-2%	i
CN(C)CCNc1ncnc2c1sc1nc(N3CCCC3)c3c(c12)CC(C)(C)OC3	88*	-5	3	0	97*	·	-1%	i
CCCN1CCN(CCCNC(=S)Nc2ccc3nc(N4CCN(CC)CC4)cc(C)c3c2)CC1	99*	3	-1	1	110*	8	2%	i
CCOC(=O)CSc1nnc(-c2ccc(S(=O)(=O)N3CCOCC3)cc2)n1-c1ccccc1	·	3	·	-3	·	0	·	·
CCC[C@@H](CN1CCC[C@H]1CN1C(N)=NC[C@H]1CC(C)C)N1C[C@@H]([C@H](C)CC)N(CCc2ccc(Cl)c(Cl)c2)C1=N	51*	5	4	-5	20	-1	·	i
Cc1cccc2nc(-c3ccccc3)c(-c3ccc(CN4CCC(n5cc(-c6ccccc6)[nH]c5=O)CC4)cc3)nc12	62*	·	1	·	·	·	·	i
CCN(CC)Cc1cc(Nc2ccnc3cc(Cl)ccc23)ccc1O	88*!	-10	-5	0	75*!	-2	-16%	i
Cc1cc(C)c2sc(N(CCCN(C)C)C(=O)c3ccc(Br)s3)nc2c1	58*	2	-5	-4	6	-8	·	i
CCN1CCN(c2cc(C)c3cc(NC(=S)NCCCN4CCc5ccccc5C4)ccc3n2)CC1	106*	12	1	1	98*	-4	-8%	i
Clc1ccc(OCCN2CCCCC2)cc1Cl	·	5	·	0	-4	6	·	·
SMILES	RAD52 anneal inh	PDI turbidity	ERp5 block	CAL PDZ FP-1	RAD54 branch	CAL PDZ FP-2	DNA binding	RAD52 DNA ctr
CCOc1ccccc1C(=O)NCC(=O)OCC(=O)N1C(C)CCCC1C (centres undefined)	·	-6	·	0	-7	-1	·	·
CCN(CC)CCNC(=S)Nc1ccc2nc(N3CCN(CC)CC3)cc(C)c2c1	93*	-6	0	2	79*	-1	-1%	i
COc1ccc(Nc2nc(-c3cccs3)nc3ccccc23)c(OC)c1	·	-1	·	0	-1	-1	·	·
CCN1CCN(c2cc(C)c3cc(NC(=O)c4cccc(OC)c4)ccc3n2)CC1	34	0	-2	2	2	14	·	·
NC1=NC[C@H](Cc2ccc(O)cc2)N1CCC12CC3CC(CC(C3)C1)C2	53*	20	2	-1	6	-1	·	i
COc1ccc(Cc2c(-c3ccc(OC)c(OC)c3)nc3c(C)cc(Br)cn23)c(C)c1	52*	·	4	·	60*	·	-8%	i
CCCN(CCC)CCCNC(=O)c1cc2c(-c3ccc(OC)c(OC)c3)nn(C)c2s1	90*	6	-1	0	104*	-4	-13%	i
C[C@@H]1CN([C@@H](C)CO)S(=O)(=O)c2ccc(-c3ccccc3)cc2O[C@H]1CN(C)C	14	·	2	·	0	·	·	·
COc1ccccc1C#Cc1cnc2c(c1)C(=O)N([C@H](C)CO)C[C@H](C)[C@@H](CN(C)S(=O)(=O)c1cn(C)cn1)O2	-10	-4	-2	·	-5	·	·	·
O=C1C(c2ccc(F)cc2)N(C2CCCCC2)C(=O)CN1C1CCCC1 (centres undefined)	·	0	·	·	?	-3	-12%	·
CNC[C@H]1Oc2c(NC(=O)Nc3ccc(C(F)(F)F)cc3)cccc2C(=O)N([C@@H](C)CO)C[C@@H]1C	-1	·	-2	·	-8	·	·	·
CCOC(=O)c1c[nH]c2c(Cl)ccc(Cl)c2c1=O	·	-38	·	-2	-2	·	·	·
Cc1cc(C)n(-c2nc(NCCN(C)C)c3c4c(sc3n2)COC(C)(C)C4)n1	29	0	1	·	?	·	11%	·
Cc1ccc(C(=O)c2oc3ccc(Cl)cc3c2NC(=O)CN2CCN(C)CC2)cc1	82*	2	5	-4	82*	-1	1%	i
Cn1c(-c2csc(-c3cccc(C(F)(F)F)c3)n2)n[nH]c1=S	96*	1	0	-1	·	-6	·	i

Screens from PubChem BioAssay.
